We go through twelve molecules from ChEMBL document CHEMBL1151246, “New crinine-type alkaloids with inhibitory effect on induction of inducible nitric oxide synthase from Crinum yemense” (J Nat Prod, 2004).

Structures are written as SMILES.

Assay [1] has as its system Macrophage. Briefly: Inhibition of LPS-induced NO production in ddY mouse macrophages at 3 uM after 20 hrs by Griess reagent assay relative to control. It counts as functional. Summed up: (§1)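 Thioglycolate-elicited peritoneal macrophages from male ddY mice were precultured 1 h; nonadherent cells were washed off. Adherent cells (5 × 10⁵/well, RPMI 1640 with 5% FCS) were exposed 20 h to 10 μg/mL LPS with compound (1–100 μM, 0.5% DMSO final). Nitrite in the medium was measured with Griess reagent. Inhibition = (A−B)/(A−C) × 100 against LPS-only and unstimulated wells; IC50 was read graphically, N = 4, means ± SEM.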
In general terms: The Griess reaction detects nitrite, a stable product of nitric oxide.

The subject of assay [2] is Macrophage. Briefly: Inhibition of LPS-induced NO production in ddY mouse macrophages after 20 hrs by Griess reagent assay. It counts as functional, cell-based. In a few lines:
as §1

Assay [3] relates to Macrophage. Briefly: Inhibition of LPS-induced NO production in ddY mouse macrophages at 10 uM after 20 hrs by Griess reagent assay relative to control. The class given is functional. Summed up:
as §1

Assay [4] has as its system Macrophage. Kind of assay: Inhibition of LPS-induced NO production in ddY mouse macrophages at 1 uM after 20 hrs by Griess reagent assay relative to control. The class given is functional. Summed up: as §1
The subject of assay [5] is Macrophage. Kind of assay: Inhibition of LPS-induced NO production in ddY mouse macrophages at 100 uM after 20 hrs by Griess reagent assay relative to control. The class given is functional. Summed up: as §1
The subject of assay [6] is Macrophage. Briefly: Inhibition of LPS-induced NO production in ddY mouse macrophages at 30 uM after 20 hrs by Griess reagent assay relative to control. The class given is functional. In a few lines: as §1

Turning to `O[C@H]1C=C[C@]23c4cc5c(cc4CN(C[C@@H]2O)[C@H]3C1)OCO5`, the inhibition (usually the drop in the measured response relative to a control, in per cent) at 3 µM in assay [1] turned out to be 7.4%. Also, the IC50 (commonly the concentration at which inhibition is half-maximal) in assay [2] was determined as 24 µM. Further, the inhibition at 10 µM in assay [3] was 28.6%. In addition, in assay [4], the inhibition at 1 µM amounted to 3.1%. In addition, in assay [5], the inhibition at 100 µM was found to be 82%. Besides, in assay [6], the inhibition at 30 µM worked out at 55.6%.

`CO[C@H]1C=C[C@@]23c4cc5c(cc4CN(C[C@@H]2O)[C@H]3C1)OCO5`: the inhibition at 3 µM in assay [1] came out at 7.8%. Besides, in assay [2], the IC50 amounted to 1.8 µM. The inhibition at 10 µM in assay [3] was determined as 30.2%. In addition, the inhibition at 1 µM in assay [4] amounted to 8.1%. Further, the inhibition at 100 µM in assay [5] turned out to be 86.1%. Moreover, in assay [6], the inhibition at 30 µM amounted to 65.2%.

Consider `CO[C@H]1C=C[C@]23c4cc5c(cc4C(O)N(C[C@H]2O)[C@H]3C1)OCO5` (mixture of isomers), for which the inhibition at 3 µM in assay [1] was -23.1%. This molecule also yielded an IC50 in assay [2] of 5.4 µM. Besides, the inhibition at 10 µM in assay [3] is 6.3%. Also, the inhibition at 1 µM in assay [4] was -11.2%. Also, the inhibition at 100 µM in assay [5] came to 69.5%. In addition, in assay [6], the inhibition at 30 µM came to 30.3%.

Regarding `OC1c2cc3c(cc2[C@]24C=C[C@@H](O)C[C@@H]2N1C[C@H]4O)OCO3` (mixture of isomers) [YEMENINE C], the inhibition at 3 µM in assay [1] came to 1.6%. Also, in assay [3], the inhibition at 10 µM came to 0.5%. The inhibition at 1 µM in assay [4] was found to be 9.7%. In addition, the inhibition at 100 µM in assay [5] stood at 31.3%. In assay [6], the inhibition at 30 µM was 18.3%.

Consider `O=C(/C=C/c1ccc(O)c(O)c1)OCCc1ccccc1` [CAFFEIC ACID PHENETHYL ESTER], for which the inhibition at 3 µM in assay [1] amounted to 1.4%. Further, in assay [2], the IC50 stood at 15 µM. The inhibition at 10 µM in assay [3] came to 68.2%. In addition, the inhibition at 1 µM in assay [4] came to 3.8%. The inhibition at 100 µM in assay [5] is 99.6%. The inhibition at 30 µM in assay [6] came out at 93.7%.

In the case of `N=C(N)NCCSSCCNC(=N)N` [GUANIDINOETHYLDISULFIDE], in assay [1], the inhibition at 3 µM came to 24.4%. The midpoint of inhibition in assay [2], the IC50, lay at 7.4 µM. Also, the inhibition at 10 µM in assay [3] was 57.9%. For the same molecule, the inhibition at 1 µM in assay [4] stood at 6.2%. The inhibition at 100 µM in assay [5] is 97.9%. Also, the inhibition at 30 µM in assay [6] turned out to be 89.7%.

In the case of `CO[C@H]1[C@@H](OC)C[C@H](C)[C@@H](OC)C2=CC(=O)C=C(NC(=O)/C(C)=C/C=C/[C@H](OC)[C@@H](OC(N)=O)/C(C)=C/[C@@H]1C)C2=O` [HERBIMYCIN], the inhibition at 3 µM in assay [1] was 77%. The same molecule returned an IC50 in assay [2] of 0.094 µM. The inhibition at 1 µM in assay [4] was 48%.

With `O[C@H]1[C@H]2c3cc4c(cc3CN3CCC(=C[C@@H]1O)[C@H]23)OCO4` [LYCORINE], the inhibition at 3 µM in assay [1] was 2.8%. The molecule also registered an IC50 in assay [2] of 2.5 µM. Besides, in assay [3], the inhibition at 10 µM was 20.6%. In assay [4], the inhibition at 1 µM is 0%. The inhibition at 100 µM in assay [5] worked out at 91.4%. The inhibition at 30 µM in assay [6] came to 54.4%.

In the case of `CNC(=N)NCCC[C@H](N)C(=O)O` [TILARGININE], the inhibition at 3 µM in assay [1] turned out to be 10.3%. The same molecule returned a half-maximal inhibitory concentration (IC50) in assay [2] of 57 µM. In addition, the inhibition at 10 µM in assay [3] amounted to 15%. Besides, the inhibition at 1 µM in assay [4] turned out to be 5.9%. Besides, the inhibition at 100 µM in assay [5] amounted to 63.1%. Besides, the inhibition at 30 µM in assay [6] is 34.1%.

On to `c1ccc2c(c1)ncc1cc3c(cc12)OCO3` [TRISPHAERIDINE], for which, in assay [1], the inhibition at 3 µM was -6.9%. For the same molecule, the inhibition at 10 µM in assay [3] was -3.4%. For the same molecule, the inhibition at 1 µM in assay [4] was -7.1%. In addition, the inhibition at 100 µM in assay [5] is 0.3%. Moreover, the inhibition at 30 µM in assay [6] is -7%.

On to `O[C@@H]1C=C[C@]23CCN(Cc4cc5c(cc42)OCO5)[C@H]3C1` [VITTATINE], for which, in assay [1], the inhibition at 3 µM is -12.5%. The inhibition at 10 µM in assay [3] worked out at 7.1%. In addition, the inhibition at 1 µM in assay [4] was -0.2%. Besides, in assay [5], the inhibition at 100 µM worked out at 42.4%. Also, the inhibition at 30 µM in assay [6] stood at 13.1%.

As to `CC(=O)O[C@H]1C=C[C@]23c4cc5c(cc4CN(C[C@@H]2O)[C@H]3C1)OCO5` [YEMENINE A], in assay [1], the inhibition at 3 µM came to 38.1%. Further, the IC50 in assay [2] is 4.9 µM. For the same molecule, in assay [3], the inhibition at 10 µM is 69%. The inhibition at 1 µM in assay [4] stood at 10.4%. Also, the inhibition at 100 µM in assay [5] turned out to be 98.5%. In assay [6], the inhibition at 30 µM was 93%.
